15 compounds from ChEMBL document CHEMBL1667755, “2-hydroxyisoquinoline-1,3(2H,4H)-diones as inhibitors of HIV-1 integrase and reverse transcriptase RNase H domain: influence of the alkylation of position 4” (Eur J Med Chem, 2011) can be followed below.

The target in series [1] is Human immunodeficiency virus type 1 integrase (Human immunodeficiency virus 1, UniProt Q7ZJM1). Nature of the series: Inhibition of HIV-1 integrase after 1 hr by immunosorbent assay. Put shortly: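 Overall integration ELISA. Substrate is annealed oligos (7 nM), one 3'-biotin-labelled and one 5'-digoxigenin-labelled, with integrase at […] as written. Reaction 1 h at 37 °C, then immunodetection on avidin-coated plates. IC50 is the mean ± SD of at least three independent experiments.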

In series [2] the target is Human immunodeficiency virus type 1 reverse transcriptase (Human immunodeficiency virus 1, UniProt Q72547). Briefly: Inhibition of recombinant HIV-1 reverse transcriptase RNase H domain after 10 mins. Put shortly:
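Recombinant HIV-1 RT (4.5 pmol) preincubated with compound 10 min at 37 °C. Then added: 3H-RNA/DNA duplex (E. coli RNA polymerase transcript of calf thymus ssDNA, 20,000 cpm) in 50 mM Tris-HCl pH 8.0, 10 mM DTT, 6 mM MgCl2, 80 mM KCl; 10 min at 37 °C. Stopped with cold 10% TCA/0.1 M pyrophosphate; filter-bound radioactivity counted.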

The subject of series [3] is Human immunodeficiency virus 1. Nature of the series: Antiviral activity against HIV1 3B infected in human MT4 cells assessed as inhibition of virus-induced cytopathic effect by MTT assay. As to conditions: Human immunodeficiency virus 1, 3B; call rule not given here. Format: functional, organism-based. The method in brief: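 MT-4 cells infected with 100-300 CCID50 of HIV-1 IIIB (dose titrated in MT-4 cells) in the presence of 5-fold serial drug dilutions. Protection from virus-induced cytopathic effect read by MTT reduction to formazan, measured spectrophotometrically.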
(In general: Protection from cytopathic effect is a common read-out in antiviral testing.)

Series [4] in a line: Cytotoxicity against human MT4 cells by MTT assay. Type of series: cell-based.
In series [5] the test system is Human immunodeficiency virus 1. Nature of the series: Selectivity ratio of IC50 for recombinant HIV-1 reverse transcriptase RNase H domain to IC50 for HIV-1 integrase.

Sequence of Human immunodeficiency virus type 1 integrase (Q7ZJM1 whole entry): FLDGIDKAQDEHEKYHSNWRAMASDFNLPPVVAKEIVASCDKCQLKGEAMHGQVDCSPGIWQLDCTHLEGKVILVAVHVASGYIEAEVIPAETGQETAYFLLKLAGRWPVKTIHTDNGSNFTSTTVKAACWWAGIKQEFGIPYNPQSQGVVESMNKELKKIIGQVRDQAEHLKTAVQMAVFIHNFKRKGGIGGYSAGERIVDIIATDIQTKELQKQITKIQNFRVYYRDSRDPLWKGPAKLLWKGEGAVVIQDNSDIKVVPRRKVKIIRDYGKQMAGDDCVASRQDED

A word on the IC50: it is the concentration needed to halve the response being measured. The term EC50 denotes the concentration needed to bring the measured effect to its halfway point. The CC50 is the concentration at which the toxic effect on the cells reaches its halfway point. A higher CC50 goes with lower toxicity to the cells. `Cc1ccc(CC2C(=O)N(O)C(=O)c3ccccc32)cc1` (centres undefined): the IC50 in series [1] came to 3.4 µM; in series [2] (read-out: IC50) it was 80 µM. Further, the EC50 in series [3] is > 5.5 µM. This compound had a CC50 in series [4] of 5.5 µM.

For `O=C1c2ccccc2C(CCc2ccccc2)C(=O)N1O` (centres undefined), the values for the IC50 in series [1] and in series [2] were 27.8 µM and “Not Active”, respectively. Besides, the EC50 in series [3] was > 30 µM. This compound displayed a CC50 in series [4] of 30 µM.

Consider `CCCC1C(=O)N(O)C(=O)c2ccccc21` (centres undefined), for which the IC50 in series [1] came to 21.1 µM; in series [2] (read-out: IC50), 46.8 µM. Further, in series [3], the EC50 is > 25.4 µM. In series [4], this compound displayed a CC50 of 25.4 µM.

As for `O=C1c2ccccc2C(Cc2ccc(C(F)(F)F)cc2)C(=O)N1O` (centres undefined), the IC50 was 23.2 µM in series [1] and 42.7 µM in series [2] (read-out: IC50). Further, in series [3], the EC50 is > 6 µM. For the same compound, the CC50 in series [4] was determined as 6 µM.

Consider `O=C1c2ccccc2C(Cc2ccccc2)C(=O)N1O` (centres undefined), for which the results for the IC50 in series [1] and in series [2] were 37.7 µM and “Not Active”, respectively. Further, in series [3], the half-maximal effective concentration (EC50) is > 95 µM. In series [4], this compound gave a CC50 of 95 µM.

For `CC(C)C1C(=O)N(O)C(=O)c2ccccc21` (centres undefined), the IC50 in series [1] came out at 35.5 µM; in series [2] (read-out: IC50), 18.5 µM. Moreover, the EC50 in series [3] is > 122 µM. The midpoint of cytotoxicity in series [4], the CC50, lay at 122 µM.

Consider `CCCCCCC1C(=O)N(O)C(=O)c2ccccc21` (centres undefined), for which the IC50 in series [1] is 11.4 µM; in series [2] (read-out: IC50), 38 µM. In addition, in series [3], the EC50 is > 4.4 µM. Besides, the CC50 in series [4] is 4.4 µM.

With `O=C1c2ccccc2C(CCCc2ccccc2)C(=O)N1O` (centres undefined), the IC50 in series [1] was determined as 2.6 µM; in series [2] (read-out: IC50), 66.8 µM. In addition, the EC50 in series [3] was > 5.2 µM. In series [4], this compound displayed a CC50 of 5.2 µM.

On to `CCCCCCc1c(O)n(O)c(=O)c2ccccc12`, for which the IC50 in series [1] was 45.4 µM; in series [2] (read-out: IC50), 7.8 µM. Moreover, the EC50 in series [3] is > 128 µM. The compound further returned a CC50 in series [4] of 128 µM.

On to `CCCCC1C(=O)N(O)C(=O)c2ccccc21` (centres undefined), for which the 50% inhibitory concentration (IC50) was 40.2 µM in series [1] and 13.2 µM in series [2] (read-out: IC50). For the same compound, the EC50 in series [3] is > 25.4 µM. In series [4], this compound showed a CC50 of 25.4 µM.

As for `O=c1c2ccccc2c(Cc2ccccc2)c(O)n1O`, the IC50 in series [1] was found to be 39.9 µM; in series [2] (read-out: IC50), 14.9 µM. For the same compound, in series [3], the EC50 is > 88 µM. The 50% cytotoxic concentration (CC50) in series [4] turned out to be 88 µM.

Consider `CCCCCCCc1c(O)n(O)c(=O)c2ccccc12`, for which the IC50 in series [1] came to 113 µM; in series [2] (read-out: IC50), 45 µM. Besides, the Ratio IC50 in series [5] turned out to be 0.4.

Take `CC1C(=O)N(O)C(=O)c2ccccc21` (centres undefined): the 50% inhibitory concentration (IC50) worked out at 3.3 µM in series [1] and 38.8 µM in series [2] (read-out: IC50). Moreover, the EC50 in series [3] was > 250 µM. The compound further had a CC50 in series [4] of 250 µM.

Regarding `CCCCCC1C(=O)N(O)C(=O)c2ccccc21` (centres undefined), the figures for the IC50 in series [1] and in series [2] (read-out: IC50) were 1.35 µM and 33.6 µM, respectively. The EC50 in series [3] was > 98.3 µM. The compound further showed a CC50 in series [4] of 98.3 µM.

As for `CCC1C(=O)N(O)C(=O)c2ccccc21` (centres undefined), the IC50 was found to be 15.7 µM in series [1] and 70 µM in series [2] (read-out: IC50). For the same compound, the EC50 in series [3] was > 250 µM. The CC50 in series [4] stood at 250 µM.
